From PubChem
Hits are enriched below; roughly 3.9% of the tested compounds scored in any of these assays.
TAAR1 agonist = agonists of human TAAR1; Q96RJ0; CHO RD-HGA16 TAAR1, Fluo-8 calcium fluorescence; vehicle wells 0%, saturating PEA agonist 100%; activation, % at 3 µM; 360,000 tested, 0.99% active;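 active means activation above the mean activation of all test compounds in the run plus 3 SD, cut at about 38% in these data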
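Signal – calcium-sensitive Fluo-8 signal, excitation 470-495, emission 515-575 nm · System – RD-HGA16 (CHO) cells co-expressing Gα16 and hTAAR1 · Incubation – 17-24 h seeding, 75 min 37 °C dye, 30 min RT · Compound dosing – 3 µM single concentration · Repeats – no replicates (n 1)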
OX1R antag-1 = OX1R (human) antagonism; O43613; 330,000 tested, 1.8% active; inhibition, % at 6.6 µM; AID 485270; OX1R-expressing cells, FRET antagonist read-out; in the data active means inhibition mostly above about 38%, no sharp cut-off; inactive means mostly below about 40%;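 further: 0% = agonist challenge alone and 100% = reference antagonist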
Target sequence (O43613 whole entry, looked up): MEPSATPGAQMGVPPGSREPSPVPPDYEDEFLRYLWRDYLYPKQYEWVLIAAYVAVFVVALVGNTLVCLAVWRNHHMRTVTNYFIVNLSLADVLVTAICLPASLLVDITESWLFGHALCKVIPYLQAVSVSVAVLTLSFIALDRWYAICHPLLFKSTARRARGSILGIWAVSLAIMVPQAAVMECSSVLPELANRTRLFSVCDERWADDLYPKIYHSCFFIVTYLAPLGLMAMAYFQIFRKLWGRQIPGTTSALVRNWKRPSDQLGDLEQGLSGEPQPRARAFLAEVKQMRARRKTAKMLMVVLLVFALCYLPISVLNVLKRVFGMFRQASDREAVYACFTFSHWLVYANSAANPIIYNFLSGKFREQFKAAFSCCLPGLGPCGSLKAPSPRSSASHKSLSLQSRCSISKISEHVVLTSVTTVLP
OX1R antag-2 = human HCRTR1 antagonism; CHO/OX1R cells, Fluo-8 calcium fluorescence, orexin A; O43613; 330,000 tested, 0.43% active; inhibition, % at 5 µM; AID 434989;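 active means inhibition above its plate's threshold, mean inhibition of all tested compounds on the plate plus 3 SD, cut at about 37% in these data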;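 further: 0% = orexin A challenge wells and 100% = SB-334867-A antagonist wells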
TAAR1 antagonist = human TAAR1 antagonism. 360,000 tested, 1.5% active. CHO RD-HGA16 TAAR1, Fluo-8 calcium fluorescence, antagonist. inhibition, % at 3 µM. Q96RJ0. AID 624466;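 active means inhibition above a per-plate cutoff, the mean inhibition of test compounds on that plate plus 3 SD, cut at about 49% in these data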;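 further: 0% = DMSO plus EC80 beta-PEA response and 100% = DMSO alone without agonist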
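Test system: CHO RD-HGA16 cells bearing hTAAR1 | Reagent: β-PEA, EC80 | Compound dosing: 3 µM, single point | Schedule: Dye loading 75 min at 37 °C, then 30 min room temperature | Signal: Calcium fluorescence with Fluo-8 | Evaluation: Percent inhibition of PEA-evoked calcium signal, max/basal emission ratio | Control set: DMSO-only wells and EC80 β-PEA-stimulated wells | Repeats: Singlicate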
CHO parental Ca = counter-screen for OX1R antagonists: effect in parental CHO cells | parental CHO-K1, ATP-induced calcium, Fluo-8 fluorescence | 330,000 tested, 0.63% active | inhibition, % at 5.6 µM;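 active means inhibition above that plate's mean sample inhibition plus 3 SD, cut at about 26% in these data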;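 further: 0% = ATP-challenged DMSO wells and 100% = DMSO wells without ATP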
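Measured by: calcium-sensitive Fluo-8 fluorescence / Test system: CHO parental line / Controls: ATP-challenged DMSO wells low, unchallenged DMSO wells high / Measure: % inhibition / Compound: single nominal dose of 5.6 µM per compound / Replicates: single well per compound, no replicates / Reagent: ATP as calcium-mobilizing challenge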
TAAR1 nonsel count = counter-screen for TAAR1 antagonists: nonselective antagonists. shares compounds with TAAR1 antagonist. counterscreen cell line, calcium fluorescence, antagonist mode. inhibition, % at 3 µM. 2,400 tested, 77% active. AID 651780; in the data active means inhibition above about 22%;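 further: CHO-Ga16 host cells stimulated with ATP at an EC80 level; 0% = agonist EC80 plus vehicle and 100% = vehicle without agonist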
TAAR1 ant conf = human TAAR1 antagonism, confirmed; shares compounds with TAAR1 antagonist; TAAR1-expressing cells, fluorescence antagonist read-out; inhibition, % at 3 µM; 2,400 tested, 40% active; in the data active means inhibition above about 49%;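 further: CHO-Ga16 host cells challenged with agonist PEA near its EC80; 0% = agonist at EC80 plus vehicle and 100% = vehicle with no agonist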
Ga16 nonsel ag = nonselective Ga16 agonism, counter-screen; shares compounds with TAAR1 antagonist; Ga16-expressing cells, calcium fluorescence, agonist counterscreen; activation, % at 3 µM; 2,400 tested, 18% active; in the data active means activation above about 12%;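 further: 0% = vehicle wells and 100% = saturating stimulus response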
TAAR1 ag counter = counter-screen for human TAAR1 antagonists: TAAR1 agonists; shares compounds with TAAR1 antagonist; AID 651955; hTAAR1 cell line, fluorescence activation, agonist mode; activation, % at 3 µM; 2,400 tested, 2% active; in the data active means activation above about 37%;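 further: CHO cells stably expressing TAAR1 with calcium dye readout; 0% = DMSO vehicle and 100% = full agonist response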
* = called active by the depositor; nt = not tested or not shown.

SMILES	TAAR1 agonist	OX1R antag-1	OX1R antag-2	TAAR1 antagonist	CHO parental Ca	TAAR1 nonsel count	TAAR1 ant conf	Ga16 nonsel ag	TAAR1 ag counter
COc1ccc(CCNC(=O)CN(c2cc(OC)ccc2OC)S(=O)(=O)c2ccccc2)cc1	9.2	28.2	-21.7	49.5*	-30.4	29.7*	35.3	4.9	3.7
CC1=NN(c2nc(N)nc(/C(C#N)=C/c3ccc([N+](=O)[O-])o3)n2)C(C)(C)C1	21.6	nt	nt	59.3*	nt	57.2*	65.9*	22.8*	28.2
Clc1ccc(OCc2nnc(SCc3nc4ccccc4[nH]3)n2Cc2ccco2)cc1	7.3	17.3	-16.7	49.9*	-17.2	44.6*	53.5*	13.5*	15.4
CN(C)c1ccc(/C=N/NC(=O)c2nnn(-c3nonc3N)c2CN(C)c2ccccc2)cc1	1.9	25.7	2.0	15.3	0.4	nt	nt	nt	nt
CCOC(=O)C1CCN(C(=O)c2ccc3c(c2)C(=O)N(c2ccccc2C)C3=O)CC1	-0.5	29.4	-18.3	6.4	-1.2	nt	nt	nt	nt
Cc1nn(CC(=O)N2CCc3ccccc3C2)c(C)c1Cl	6.1	2.4	9.7	-0.2	-14.7	nt	nt	nt	nt
CSCC[C@@H](C(=O)NCCCCCCCCCCC(=O)N1CCN(C(=O)OC(C)(C)C)CC1)n1cc(CCO)nn1	20.3	13.8	-42.3	50.2*	-5.9	27.6*	42.5	9.2	10.4
CCc1ccc(C(C(=O)NCc2ccc(OC)cc2)N(CCOC)C(=O)Cc2cccs2)cc1 (stereo unspecified)	18.7	8.5	-17.2	72.6*	-14.4	29.1*	53.3*	9.2	8.1
COc1ccc(CCN2C(=O)c3[nH]nc(-c4ccccc4O)c3C2c2cccc(Cl)c2)cc1 (stereo unspecified)	12.2	8.5	-39.6	58.7*	-10.3	19.4	40.0	8.1	11.6
COc1cccc(N2CCN(C(=O)C3CCN(C(=O)Nc4ccccc4)CC3)CC2)c1	1.1	nt	nt	-23.4	nt	nt	nt	nt	nt
O=C(COC(=O)/C=C/c1cccc(F)c1)Nc1cccc(S(=O)(=O)NC2=NCCCCC2)c1	2.6	2.3	-4.2	-5.3	-25.6	nt	nt	nt	nt
Cc1ccccc1CN1C(=O)/C(=C\c2ccc(C(=O)NCCN3CCOCC3)cc2)Sc2ccccc21	31.2	11.3	-22.8	53.3*	-30.0	26.4*	37.2	11.0	33.1
O=C(N/N=C/c1ccccc1F)c1ccccc1OCc1ccccc1	6.8	21.8	-22.6	51.2*	-48.8	8.9	35.4	4.4	3.6
CCC(=O)c1ccc(OCc2ccccc2)c(OC)c1	7.9	21.5	-24.9	-7.8	-8.0	nt	nt	nt	nt
COc1cccc(-c2cc(C(F)(F)F)nc(-n3ccc([N+](=O)[O-])n3)n2)c1	-0.4	3.5	-10.1	-12.2	-18.0	nt	nt	nt	nt
O=C(c1ncc[nH]1)c1ccccc1C(=O)N1CCOCC1	4.2	9.9	5.6	-8.9	-4.0	nt	nt	nt	nt
NC(=O)C1CCN(C(=O)c2ccc3c(=O)n(Cc4ccco4)c(SCc4ccc([N+](=O)[O-])cc4)nc3c2)CC1	2.7	9.7	-27.8	49.3*	-19.9	30.8*	41.2	5.2	7.0
Cc1cc(N2CCNC[C@@H]2C)ccc1N1CCN(Cc2ccccc2)[C@H](C)C1	9.9	nt	nt	-7.9	nt	nt	nt	nt	nt
N#Cc1c(NC(=S)NC(=O)c2ccccc2)sc2c1CCCC2	3.9	13.7	-23.5	-15.4	-11.7	nt	nt	nt	nt
NC(=O)c1nsc(C(=O)N(c2ccccc2F)C(C(=O)NCc2ccc(F)cc2)c2ccc(O)cc2)c1N (stereo unspecified)	13.7	47.9	-2.2	76.7*	-10.2	33.9*	48.0	9.9	19.0
Cc1cc(C)c[n+](C2=C([O-])c3ccccc3C(=O)/C2=N\S(=O)(=O)c2cccs2)c1	1.8	47.8	-5.4	-4.9	3.1	nt	nt	nt	nt
O=C(Nc1ccc2nc(SCc3ccc(Cl)cc3)sc2c1)c1ccccc1C(=O)N1CCOCC1	20.0	24.7	9.0	76.4*	-14.6	33.5*	53.6*	11.1	12.3
